# Assay outcomes: PubChem, several laboratories
# TAG inh – inhibitors of triacylglycerol accumulation; H9c2 cells, Nile Red lipid (TAG) fluorescence; cells loaded with 200 µM oleic acid; inhibition, % at 12.5 µM; 230,000 compounds, 0.66% hits; AID 651582;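 active = pattern-corrected inhibition of lipid staining of at least 50% with the nuclear-stain viability signal not falling by more than 50%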
# LANA-H2A inh – blocks KSHV LANA binding to histone H2A/H2B. Q9QR71. cell-free LANA-H2A/H2B peptide, fluorescence polarization. inhibition, % (no concentration beside the values). 320,000 compounds, 0.6% hits. AID 2629; in the data active = inhibition mostly above about 10%, no sharp cut-off; inactive = mostly below about 6.7%
# GSK3B inh – blocks human GSK3beta kinase activity; P49841; GST-GSK3beta kinase, ADP-Glo luminescence, 60 min; stronger effect = lower value; 300,000 compounds, 0.038% hits; activity score (negative = inhibition), % at 10 µM;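 active = more than half of replicate wells score below -50%, meaning over 50% inhibition versus plate controls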
# Target sequence (P49841 whole entry, looked up): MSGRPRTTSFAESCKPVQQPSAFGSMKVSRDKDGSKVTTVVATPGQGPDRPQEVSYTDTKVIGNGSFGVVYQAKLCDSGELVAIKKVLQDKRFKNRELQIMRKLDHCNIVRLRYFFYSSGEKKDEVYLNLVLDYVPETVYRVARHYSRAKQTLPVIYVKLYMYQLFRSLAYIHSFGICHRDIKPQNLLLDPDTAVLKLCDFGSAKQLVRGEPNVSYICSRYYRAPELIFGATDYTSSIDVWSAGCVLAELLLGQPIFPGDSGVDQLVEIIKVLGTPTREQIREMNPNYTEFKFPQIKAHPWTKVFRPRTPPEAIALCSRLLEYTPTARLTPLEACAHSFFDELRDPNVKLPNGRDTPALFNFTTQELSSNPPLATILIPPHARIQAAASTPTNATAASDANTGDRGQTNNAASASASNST
#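 Test system: GST-tagged human GSK3beta kinase, cell-free; evaluation: activity score scaled between in-plate DMSO and GW8510 controls; measured by: ADP-Glo luminescence; incubation: 60 min reaction, RT; benchmarks: DMSO and 20 µM GW8510; reagent: peptide substrate plus 25 µM ATP (final); medium: Tris/MgCl2 kinase buffer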
# STK33 kinase inh – blocks human STK33 kinase activity; purified STK33, MBP phosphorylation, ADP-Glo luminescence; AID 2661; 320,000 compounds, 0.073% hits; Q9BYT3; inhibition, % at 10 µM;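 active = inhibition at or above 25%, using the most active replicate where run in duplicate; inactive = inhibition below 25%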
# Hep lipid drop – modulators of hepatic lipid droplet formation; inhibition, % at 6.5 µM; 240,000 compounds, 0.4% hits; AML12 mouse hepatocytes, oleate lipid droplets, BODIPY imaging;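 active = lipid droplet intensity inhibited by at least 50%, with more than 500 cells counted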
#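 Assay system: AML12 hepatocytes (mouse) / Also added: 100 µM oleic acid challenge / Times: overnight treatment with compound plus oleate / Detection: high-content imaging of BODIPY-stained droplets and DAPI nuclei / Evaluation: % inhibition of lipid droplet signal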
# GSK3 alpha inh – inhibitors of human GSK-3 alpha kinase | P49840 | ADP-Glo luminescence, 60 min | inhibition, % at 10 µM | 320,000 compounds, 0.1% hits;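 active = more than half of replicates show inhibition above 20%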;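 note: GST-tagged GSK-3 alpha with peptide substrate and 25 µM ATP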
# Hits are given with their value; 0 = inactive; - = not tested or not shown; + = active, no number. Rows were chosen to be rich in hits. Some 1.3% of all compounds tested hit in one or more screens of this group.
SMILES,TAG inh,LANA-H2A inh,GSK3B inh,STK33 kinase inh,Hep lipid drop,GSK3 alpha inh
CCCCN(C(=O)CN1C(=O)C2CCCCC2C1=O)c1c(N)n(CCCC)c(=O)[nH]c1=O (centres undefined),0,0,0,0,-,0
COc1ccc(NC(=O)CN2C(=O)NC3(CCCCC3C)C2=O)cc1S(=O)(=O)N1CCOCC1 (centres undefined),0,0,-,0,-,0
O=C(c1ccc(Cn2c(=S)[nH]c3ccc(Br)cc3c2=O)cc1)N1CCN(C2CCCCC2)CC1,0,10.3,0,0,0,0
O=C(CCOc1ccccc1)Nc1ccc([N+](=O)[O-])cc1,-,15,0,0,0,0
Cc1ccc(NCCN(C)C)c2c(=O)c3cc(O)ccc3sc12,63,-,-,-,-,-
Cc1nc2nc[nH]n2c(=O)c1CCOC(=O)c1ccccc1F,0,10,0,0,0,0
CC(=O)C[C@@H](O)CC(=O)[C@@H]1OC(=O)CCCCCCCCc2ccccc21,0,9.2,-,0,-,0
CC(C)n1cnc2c(N(C)c3ccccc3)nc(N(CCN(C)C)Cc3ccccc3)nc21,52,0,0,0,0,0
CC(C(=O)Oc1ccc2c(c1)OCO2)N1C(=O)c2ccccc2C1=O (centres undefined),-,21,0,0,-,0
CCOc1ccc(NS(=O)(=O)c2ccc(C(=O)N3CCN(c4ncccn4)CC3)cc2)cc1,0,0,0,0,0,0
Cn1cccc1CC(=O)NNC(=O)Nc1ccc(Cl)cc1,-,75.5,0,0,0,0
CC1=NN(C(=O)c2ccc(Cl)cc2)C(O)(c2ccccc2)C1 (centres undefined),0,9.9,0,0,0,0
O=C(CNCC1CCCCC1)Nc1ccccc1N1CCCCC1,0,0,0,0,-,0
Cc1ccc(C(=O)Nc2nc(-c3ccc([N+](=O)[O-])cc3)cs2)o1,-,0,0,0,0,0
Cc1c(C(=O)c2ccc(Cl)c([N+](=O)[O-])c2)c2ccccn2c1CCC#N,-,0,0,0,0,0
Cc1ccccc1N1CCN(C(=S)c2ccc(-c3cccc([N+](=O)[O-])c3)o2)CC1,0,0,0,0,0,0
Cc1cc(C)nc(Nc2ccc(F)cc2)n1,0,0,0,0,0,0
N#Cc1c(Cl)nc(-c2ccncc2)nc1-c1ccccc1,-,0,-62,0,0,75
CCc1ccc(/C=C(/C#N)C(N)=S)s1,0,0,0,0,0,0
CCC1CCCCN1S(=O)(=O)c1ccc2c(c1)CCN2C(C)=O (centres undefined),-,0,0,0,0,0
CCOc1ccc(C2c3cc(OC)c(OC)cc3CC(=O)N2c2ccccc2)cc1 (centres undefined),-,0,0,0,-,0
COc1cc(CN2CCC(n3nccc3NC(=O)c3ccc4c(c3)OCO4)CC2)ccc1O,0,47,0,0,0,0
O=S(=O)(Nc1ccc2c(c1)OCO2)c1ccc(F)c(F)c1,0,27,-,0,-,0
CC1(C)S[C@@H]2[C@H](NC(=O)C(C(=O)O)c3ccccc3)C(=O)N2[C@H]1C(=O)O (some centres undefined),0,27,-,-,0,-
CCCCn1c(=O)[nH]c2nc3cc(N)ccc3nc2c1=O,-,85,-,0,0,0
SMILES,TAG inh,LANA-H2A inh,GSK3B inh,STK33 kinase inh,Hep lipid drop,GSK3 alpha inh
Fc1ccc(Nc2nc(N3CCOCC3)nc(N3CCOCC3)n2)cc1Cl,-,0,0,0,0,0
Cn1c(N=Nc2ccc(N3CCOCC3)cc2)[n+](C)c2ccccc21,51,-,0,-,0,-
Cc1c(/C=C/C(=O)c2ccc(O)cc2)cnn1C,-,0,0,29,0,0
CCN1CCC(O)(/C=C/c2ccc(C(C)C)cc2)C(C(=O)/C=C/c2ccc(C(C)C)cc2)C1 (centres undefined),66,-,-,-,-,-
C=CCN(CC=C)C(=O)C1c2ccccc2Oc2ccccc21,0,-,-,-,-,-
Fc1ccc(CSc2nnc(-c3ccncc3)o2)cc1,0,0,-54,0,0,0
N#Cc1c(SCc2c(Cl)cccc2Cl)nc(N)[nH]c1=S,0,11,-,0,-,0
CCOC(=O)c1ccc(OCCOc2ccccc2C)cc1,0,0,0,0,0,0
Cc1ccc(CN(C(=O)c2csnn2)C(C(=O)NC2CCCC2)c2cccnc2)cc1 (centres undefined),-,0,0,0,0,0
CC(=O)N1CC=C2C(C#N)=C(N)C(C#N)(C#N)[C@H](c3ccoc3)[C@H]2C1,-,0,0,0,0,0
O=C(CC(c1ccccc1)(c1ccccc1)c1ccccc1)N[C@@H](Cc1ccccc1)C(=O)O,0,16,0,0,0,0
COC1C(CO)OC(n2c3c(Cl)cccc3c3c4c(c5c6cccc(Cl)c6[nH]c5c32)C(=O)NC4=O)C(O)C1O (centres undefined),72,-,-,-,-,-
CC(C)(C)c1ccc(Cn2c(=N)n(CC(O)c3ccco3)c3ccccc32)cc1 (centres undefined),107.1,18.0,0,0,0,0
CCCCCc1cc(=O)oc2c(C(CCN3CCCC(C)C3)c3ccc(OC)cc3)c(OC)cc(OC)c12 (centres undefined),95.9,0,0,0,0,0
O=C(/C=C/c1ccc(F)cc1)OCC(=O)c1ccc[nH]1,0,86,-,0,-,0
CCc1cc(=O)oc2cc(C)cc(OCC(C)=O)c12,0,0,0,0,0,0
CS(=O)(=O)N1CCN(C(=O)c2cc(-c3ccccc3)nc3ccccc23)CC1,-,9.7,0,0,0,0
COc1ccc(S(=O)(=O)N2CCC(C(=O)NC3CC3)CC2)cc1C,-,0,-,0,0,0
Cc1nn(-c2ccccc2)c2c1C(c1ccc(O)c(O)c1)N1C(=N2)C(Nc2ccccc2)=Nc2ccccc21 (centres undefined),0,0,0,0,-,-
COC(=O)[C@@H](NC(=O)O[C@@H]1C(=O)c2ccc(OC)cc2O[C@H]1c1cccc(C(F)(F)F)c1)C(C)C,-,0,0,0,0,0
CCSc1ccc2nnc(-c3cccs3)n2n1,0,0,-52.8,0,0,0
O=C(NC1CCN(C(=O)Nc2ccc(F)cc2)CC1)c1cccc(F)c1,-,0,-,0,0,0
COc1cc(/C=N/N=C2/C(=O)Nc3ccccc32)ccc1O,0,0,0,38,0,0
CCOC(=O)c1c(NC(=O)CSc2nnc(-c3ccc(Cl)cc3)o2)sc2c1CCC2,0,0,0,0,-,0
CS(=O)(=O)N1CCN(C(=O)c2cc(-c3cccs3)nc3ccccc23)CC1,0,0,0,0,0,0
COc1cccc2c(=O)n(CC(=O)N3CCN(c4ccccc4)CC3)ccc12,0,0,0,0,0,0
COc1ccc(CCNC2=C(Cl)C(=O)N(CCc3ccc(OC)c(OC)c3)C2=O)cc1OC,0,0,0,0,0,0
CCCN1CC=C2C(C#N)=C(N)C(C#N)(C#N)C(c3cccc(OC)c3OC)C2C1 (centres undefined),-,17,0,0,0,0
